The source made the active and inactive calls. No cut-off for these calls is given here. Residues, ends and D or L forms follow the SMILES beside them. *: point of attachment. X1 = O=C(c1ccc(-c2c3nc(c(-c4ccccc4)c4ccc([nH]4)c(-c4ccccc4)c4nc(c(-c5ccccc5)c5ccc2[nH]5)C=C4)CC3)cc1)*; Ahx = NCCCCCC(=O)O
molecular target: T1, Neuropilin-1 (Homo sapiens, UniProt O14786); assay: Inhibition of VEGF binding to NRP1 expressed in CHO cells; type: cell-based
T1 sequence (O14786 whole entry): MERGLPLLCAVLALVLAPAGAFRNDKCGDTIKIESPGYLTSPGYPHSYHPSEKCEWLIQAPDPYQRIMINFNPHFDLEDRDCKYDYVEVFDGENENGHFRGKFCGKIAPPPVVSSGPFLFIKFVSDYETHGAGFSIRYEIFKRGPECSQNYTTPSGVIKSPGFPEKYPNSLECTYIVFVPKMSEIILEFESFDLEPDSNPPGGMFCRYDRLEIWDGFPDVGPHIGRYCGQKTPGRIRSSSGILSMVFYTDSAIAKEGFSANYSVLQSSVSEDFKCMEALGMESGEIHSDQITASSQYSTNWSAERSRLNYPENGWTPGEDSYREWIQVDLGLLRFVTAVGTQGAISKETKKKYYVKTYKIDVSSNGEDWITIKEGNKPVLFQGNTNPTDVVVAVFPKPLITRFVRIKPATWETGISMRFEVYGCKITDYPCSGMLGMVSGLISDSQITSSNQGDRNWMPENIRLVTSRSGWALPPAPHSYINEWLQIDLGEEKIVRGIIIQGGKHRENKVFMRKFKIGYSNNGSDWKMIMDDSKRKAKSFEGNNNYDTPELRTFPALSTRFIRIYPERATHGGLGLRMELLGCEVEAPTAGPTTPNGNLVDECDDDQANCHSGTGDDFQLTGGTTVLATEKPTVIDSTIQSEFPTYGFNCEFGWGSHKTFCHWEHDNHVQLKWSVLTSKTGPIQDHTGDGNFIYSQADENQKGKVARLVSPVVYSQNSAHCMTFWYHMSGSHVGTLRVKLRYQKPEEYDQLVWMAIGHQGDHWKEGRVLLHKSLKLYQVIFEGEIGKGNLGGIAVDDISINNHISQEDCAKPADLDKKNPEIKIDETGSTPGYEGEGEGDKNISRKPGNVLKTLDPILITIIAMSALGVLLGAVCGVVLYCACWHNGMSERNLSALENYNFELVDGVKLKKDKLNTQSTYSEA

Row | Compound | IC50 [µM]
1 | H-ATWLPPR-OH | 19

molecular target: T1, Neuropilin-1; assay: Displacement of biotinylated VEGF165 from recombinant NRP1 after 2 hrs by competitive binding assay
Outline: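 Plates coated overnight at room temperature with recombinant chimeric NRP-1 in PBS, then blocked with PBS/0.5% BSA for 1 h at 37 °C. Biotinylated VEGF165 (5 ng/mL; 110 pM), with heparin present, competed with increasing competitor concentrations for 2 h at room temperature. Bound label was detected with streptavidin-HRP, 20 min at room temperature, then stopped and read at 450 nm. IC50 was derived by the median effect method.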

Row | Compound | IC50 [µM]
2 | CC(C)C[C@H](NC(=O)[C@H](Cc1c[nH]c2ccccc12)NC(=O)[C@@H](NC(=O)[C@H](C)NC(=O)CCCCCNC(=O)c1ccc(-c2c3nc(c(-c4ccccc4)c4ccc([nH]4)c(-c4ccccc4)c4nc(c(-c5ccccc5)c5ccc2[nH]5)C=C4)CC3)cc1)[C@@H](C)O)C(=O)N1CCC[C@H]1C(=O)N1CCC[C@H]1C(=O)N[C@@H](CCCNC(=N)N)C(=O)O ({X1-Ahx}-ATWLPPR-OH) | 171
3 | CC1(C)O[C@@H]2[C@H](O1)[C@H](CN(CCNC(=N)N)C(=N)N)O[C@@H]2CC(=O)NCCc1c[nH]c2ccccc12 | 92

molecular target: T1, Neuropilin-1; assay: Inhibition of biotinylated VEGF165 binding to recombinant NRP1 at 100 uM after 2 hrs by competitive binding assay
Outline: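 NRP-1-coated wells were blocked with PBS/0.5% BSA for 1 h at 37 °C. Biotinylated VEGF165 was added with competitor at 100 µM for 2 h at room temperature, then washed. Detection used streptavidin-HRP, 20 min at room temperature, stop solution and OD at 450 nm. Results are absorbance relative to blocking-buffer-only wells, three wells per condition.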

Row | Compound | inhibition
4 | C[C@@H](O)CNC(=O)C[C@H]1O[C@@H](CNCc2ccccc2)[C@H]2OC(C)(C)O[C@H]21 | Active
5 | CC(C)C[C@H](NC(=O)[C@H](Cc1c[nH]c2ccccc12)NC(=O)[C@@H](NC(=O)[C@H](C)NC(=O)CCCCCNC(=O)c1ccc(-c2c3nc(c(-c4ccccc4)c4ccc([nH]4)c(-c4ccccc4)c4nc(c(-c5ccccc5)c5ccc2[nH]5)C=C4)CC3)cc1)[C@@H](C)O)C(=O)N1CCC[C@H]1C(=O)N1CCC[C@H]1C(=O)N[C@@H](CCCNC(=N)N)C(=O)O ({X1-Ahx}-ATWLPPR-OH) | Active
6 | CC1(C)O[C@@H]2[C@H](O1)[C@H](CNCCN)O[C@@H]2CC(=O)NCCc1c[nH]c2ccccc12 | Active
7 | CC(=O)O[C@H](C)CNC(=O)C[C@H]1O[C@@H](CNCc2nc3ccccc3[nH]2)[C@H]2OC(C)(C)O[C@H]21 | Active
8 | C[C@@H](O)CNC(=O)C[C@H]1O[C@@H](CNCCNc2ccccn2)[C@H]2OC(C)(C)O[C@H]21 | Active
9 | C[C@@H](O)CNC(=O)C[C@H]1O[C@@H](CN[C@@H](CCCNC(=N)N)C(=O)O)[C@H]2OC(C)(C)O[C@H]21 | Active
10 | CC1(C)O[C@@H]2[C@H](O1)[C@H](CN1CCN(C(=N)N)C1=O)O[C@@H]2CC(=O)NCCc1c[nH]c2ccccc12 | Active
11 | CC1(C)O[C@@H]2[C@H](O1)[C@H](CNCCNC(=O)OCc1ccccc1)O[C@@H]2CC(=O)NCCc1c[nH]c2ccccc12 | Active
12 | C[C@@H](O)CNC(=O)C[C@H]1O[C@@H](CNCc2ccncc2)[C@H]2OC(C)(C)O[C@H]21 | Active
13 | CC(C)(C)OC(=O)/N=C(\NCCNC[C@@H]1O[C@H](CC(=O)NCCc2c[nH]c3ccccc23)[C@@H]2OC(C)(C)O[C@@H]21)NC(=O)OC(C)(C)C | Active
14 | COC(=O)[C@H](CCCNC(=N)N)NC[C@@H]1O[C@H](CC(=O)NCCc2c[nH]c3ccccc23)[C@@H]2OC(C)(C)O[C@@H]21 | Active
15 | CC1(C)O[C@@H]2[C@H](O1)[C@H](CNCCNc1ccccn1)O[C@@H]2CC(=O)NCCc1c[nH]c2ccccc12 | Active
16 | CC1(C)O[C@@H]2[C@H](O1)[C@H](CN(CCN/C(=N/C(=O)OCc1ccccc1)NC(=O)OCc1ccccc1)/C(=N/C(=O)OCc1ccccc1)NC(=O)OCc1ccccc1)O[C@@H]2CC(=O)NCCc1c[nH]c2ccccc12 | Active
17 | CC(=O)O[C@H](C)CNC(=O)C[C@H]1O[C@@H](CNCCNC(=O)OCc2ccccc2)[C@H]2OC(C)(C)O[C@H]21 | Active
18 | CC(=O)O[C@H](C)CNC(=O)C[C@H]1O[C@@H](CNCc2ccncc2)[C@H]2OC(C)(C)O[C@H]21 | Active
19 | CC(=O)O[C@H](C)CNC(=O)C[C@H]1O[C@@H](CNCCc2nc3ccccc3[nH]2)[C@H]2OC(C)(C)O[C@H]21 | Active
20 | CC(=O)O[C@H](C)CNC(=O)C[C@H]1O[C@@H](CNCCNC(=N)N)[C@H]2OC(C)(C)O[C@H]21 | Active
21 | CC1(C)O[C@@H]2[C@H](O1)[C@H](CN(CCNC(=N)N)C(=N)N)O[C@@H]2CC(=O)NCCc1c[nH]c2ccccc12 | 65%

Row | Compound | inhibition
22 | CC(=O)O[C@H](C)CNC(=O)C[C@H]1O[C@@H](CN(CCN/C(=N/C(=O)OCc2ccccc2)NC(=O)OCc2ccccc2)/C(=N/C(=O)OCc2ccccc2)NC(=O)OCc2ccccc2)[C@H]2OC(C)(C)O[C@H]21 | Active
23 | CC1(C)O[C@@H]2[C@H](O1)[C@H](CNCc1ccncc1)O[C@@H]2CC(=O)NCCc1c[nH]c2ccccc12 | Active
24 | H-ATWLPPR-OH | Active
25 | CC1(C)O[C@@H]2[C@H](O1)[C@H](CNCc1ccccc1)O[C@@H]2CC(=O)NCCc1c[nH]c2ccccc12 | Active
26 | C[C@@H](O)CNC(=O)C[C@H]1O[C@@H](CNCc2nc3ccccc3[nH]2)[C@H]2OC(C)(C)O[C@H]21 | Active
27 | CC(C)(C)OC(=O)/N=C(/NC(=O)OC(C)(C)C)N1CCN(C[C@@H]2O[C@H](CC(=O)NCCc3c[nH]c4ccccc34)[C@@H]3OC(C)(C)O[C@@H]32)C1=O | Active
28 | CC(=O)O[C@H](C)CNC(=O)C[C@H]1O[C@@H](CNCCN/C(=N\C(=O)OC(C)(C)C)NC(=O)OC(C)(C)C)[C@H]2OC(C)(C)O[C@H]21 | Active
29 | CC1(C)O[C@@H]2[C@H](O1)[C@H](CNCc1nc3ccccc3[nH]1)O[C@@H]2CC(=O)NCCc1c[nH]c2ccccc12 | Active
30 | CC1(C)O[C@@H]2[C@H](O1)[C@H](CNCCNc1ncccn1)O[C@@H]2CC(=O)NCCc1c[nH]c2ccccc12 | Active
31 | CC(=O)O[C@H](C)CNC(=O)C[C@H]1O[C@@H](CNCCNc2ccccn2)[C@H]2OC(C)(C)O[C@H]21 | Active
32 | C[C@@H](O)CNC(=O)C[C@H]1O[C@@H](CNCCc2nc3ccccc3[nH]2)[C@H]2OC(C)(C)O[C@H]21 | Active
33 | CC(=O)O[C@H](C)CNC(=O)C[C@H]1O[C@@H](CNCCN)[C@H]2OC(C)(C)O[C@H]21 | Active
34 | CC1(C)O[C@@H]2[C@H](O1)[C@H](CNCCNC(=N)N)O[C@@H]2CC(=O)NCCc1c[nH]c2ccccc12 | Active
35 | C[C@@H](O)CNC(=O)C[C@H]1O[C@@H](CN(CCNC(=N)N)C(=N)N)[C@H]2OC(C)(C)O[C@H]21 | Active
36 | CC1(C)O[C@@H]2[C@H](O1)[C@H](CN[C@@H](CCCNC(=N)N)C(=O)O)O[C@@H]2CC(=O)NCCc1c[nH]c2ccccc12 | Active
37 | COC(=O)[C@H](CCCNC(=N)N)NC[C@@H]1O[C@H](CC(=O)NC[C@@H](C)OC(C)=O)[C@@H]2OC(C)(C)O[C@@H]21 | Active
38 | CC1(C)O[C@@H]2[C@H](O1)[C@H](CNCCc1nc3ccccc3[nH]1)O[C@@H]2CC(=O)NCCc1c[nH]c2ccccc12 | Active
